Usually bioavailability stands for the share of a dose that reaches the circulation, judged against a reference dose that is usually intravenous. One may read the Vd as the apparent volume that relates the amount in the body to the concentration in plasma or blood. Broadly, the IC50 is the concentration at which inhibition is half-maximal. Usually clearance stands for the volume of plasma or blood freed of the substance per unit of time. As usually defined, the half-life is the time in which the quantity being followed falls by half. The chromatographic logD is a lipophilicity value derived from retention on a column.

This is an account of results in ChEMBL document CHEMBL1156768, “The structure-activity relationship of the antimalarial ozonide arterolane (OZ277)” (J Med Chem, 2010).

Data set [1] has as its system Plasmodium berghei. The data set can be described thus: Antiplasmodial activity against Plasmodium berghei infected in NMRI mice (Mus musculus) assessed as reduction of parasitaemia level at 3 mg/kg, perorally daily once for 3 consecutive days measured after 4 days post-infection. In kind it is functional. Further details: scale not given: the % may be the effect or the level left; call rule not given here. The note with it: route oral. The method in brief:
(§1)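 P. berghei-infected NMRI mice, in groups of five, were dosed orally at 3 mg/kg on days +1, +2 and +3 postinfection. Parasitemia reduction, survival time and cure were scored.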

Another data set has as its target Cytochrome P450 3A4 (Homo sapiens, UniProt P08684). In words: Inhibition of human CYP3A4 up to 50 uM. In kind it is ADME.
Data set [2] can be described thus: Oral bioavailability in Sprague-Dawley rat. In kind it is ADME, organism-based. Conditions: in vivo. The procedure, abridged: (§2)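 Rats received an IV infusion over 5-10 min through a jugular cannula at 2.5-3.5 mg/kg, in DMSO/aqueous buffer or propylene glycol/ethanol/water. Oral gavage used aqueous suspensions in HPMC or CMC with 0.4% Tween 80 and 0.5% benzyl alcohol. Carotid blood was sampled, and plasma was acetonitrile-precipitated and measured by LC/MS against plasma calibration standards. Values are averages of 2-3 determinations.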

The test system of data set [3] is Plasmodium berghei. The data set can be described thus: Antiplasmodial activity against Plasmodium berghei infected in NMRI mice (Mus musculus) assessed as curing of parasitaemia at 3 mg/kg, perorally daily once for 3 consecutive days measured after 30 days post-infection. In kind it is functional. The note with it: route oral. The procedure, abridged:
as §1

In data set [4] the test system is Rattus norvegicus. In words: Neurotoxicity in Sprague-Dawley rat at 300 mg/kg, po daily once for 5 days. The class given is toxicity, organism-based. Conditions: in vivo, 120 h. The arrangement: dose 300 mg/kg, route oral. The method in brief: (§3)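 Preliminary toxicology was run in male rats given daily oral doses for five days.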
Data set [5] is described as follows: Volume of distribution in Sprague-Dawley rat at 2.5 to 3.5 mg/kg, iv. In kind it is ADME, organism-based. The arrangement: dose 2.5-3.5 mg/kg, route intravenous. Conditions: in vivo. The method in brief:
as §2

The subject of data set [6] is Rattus norvegicus. In words: Lymphatic organ toxicity in Sprague-Dawley rat at 300 mg/kg, po daily once for 5 days. In kind it is organism-based. Further details: dose 300 mg/kg, route oral. Conditions: in vivo, 120 h. The procedure, abridged: as §3
In data set [7] the test system is Rattus norvegicus. In words: Liver toxicity in Sprague-Dawley rat at 300 mg/kg, po daily once for 5 days. In kind it is organism-based. The arrangement: dose 300 mg/kg, route oral. Conditions: in vivo, 120 h. The method in brief: as §3
For data set [8], the system named is Plasmodium berghei. In words: Antiplasmodial activity against Plasmodium berghei infected in NMRI mice (Mus musculus) assessed as reduction of parasitaemia level at 10 mg/kg, perorally administered 1 day after post-infection measured after 3 days post-infection. In kind it is functional. The arrangement: scale not given: the % may be the effect or the level left. Conditions: route oral. The procedure, abridged:
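Groups of five NMRI mice infected with P. berghei received a single oral dose on day 1 postinfection. Read-out was percent reduction in parasitemia on day 3 postinfection. Individual measurements differed by less than 10%.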

In the next data set the target is Cytochrome P450 2C9 (Homo sapiens, UniProt P11712). The data set can be described thus: Inhibition of human CYP2C9 up to 50 uM. The class given is ADME.
Sequence of Cytochrome P450 2C9 (P11712 whole entry): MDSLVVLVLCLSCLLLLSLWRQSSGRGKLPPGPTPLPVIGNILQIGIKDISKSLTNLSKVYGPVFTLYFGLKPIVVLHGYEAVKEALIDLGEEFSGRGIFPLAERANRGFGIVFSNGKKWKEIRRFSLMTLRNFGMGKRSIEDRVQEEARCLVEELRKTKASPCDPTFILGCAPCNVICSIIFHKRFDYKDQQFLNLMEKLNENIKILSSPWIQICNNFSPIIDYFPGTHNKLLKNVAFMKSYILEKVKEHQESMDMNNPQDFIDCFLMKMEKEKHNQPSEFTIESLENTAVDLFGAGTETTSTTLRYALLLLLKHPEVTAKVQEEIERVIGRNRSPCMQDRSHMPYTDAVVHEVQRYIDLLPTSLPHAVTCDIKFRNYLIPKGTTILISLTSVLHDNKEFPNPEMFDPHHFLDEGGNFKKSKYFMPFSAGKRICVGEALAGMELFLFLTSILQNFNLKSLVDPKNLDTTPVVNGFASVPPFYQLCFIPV
The test system of data set [9] is Rattus norvegicus. In words: Renal toxicity in Sprague-Dawley rat at 300 mg/kg, po daily once for 5 days. The class given is organism-based. The arrangement: dose 300 mg/kg, route oral. Conditions: in vivo, 120 h. The method in brief: as §3
Data set [10] deals with Plasmodium falciparum. In words: Antimalarial activity against chloroquine-sensitive Plasmodium falciparum NF54 infected in human A+ erythrocytes assessed as [3H]hypoxanthine incorporation by semi-automated micro dilution assay. The class given is functional, organism-based.
Data set [11] concerns Plasmodium berghei. The data set can be described thus: Antiplasmodial activity against Plasmodium berghei infected in NMRI mice (Mus musculus) assessed as mice (Mus musculus) survival days at 3 mg/kg, perorally daily once for 3 consecutive days measured after 4 days post-infection. In kind it is functional. Conditions: route oral. The procedure, abridged:
as §1

The nature of data set [12]: Plasma clearance in Sprague-Dawley rat at 2.5 to 3.5 mg/kg, iv. In kind it is ADME, organism-based. The arrangement: dose 2.5-3.5 mg/kg, route intravenous. The method in brief:
as §2

In a further data set the target is Cytochrome P450 2D6 (Homo sapiens, UniProt P10635). The data set can be described thus: Inhibition of human CYP2D6 up to 50 uM. In kind it is ADME.
Sequence of Cytochrome P450 2D6 (P10635 whole entry): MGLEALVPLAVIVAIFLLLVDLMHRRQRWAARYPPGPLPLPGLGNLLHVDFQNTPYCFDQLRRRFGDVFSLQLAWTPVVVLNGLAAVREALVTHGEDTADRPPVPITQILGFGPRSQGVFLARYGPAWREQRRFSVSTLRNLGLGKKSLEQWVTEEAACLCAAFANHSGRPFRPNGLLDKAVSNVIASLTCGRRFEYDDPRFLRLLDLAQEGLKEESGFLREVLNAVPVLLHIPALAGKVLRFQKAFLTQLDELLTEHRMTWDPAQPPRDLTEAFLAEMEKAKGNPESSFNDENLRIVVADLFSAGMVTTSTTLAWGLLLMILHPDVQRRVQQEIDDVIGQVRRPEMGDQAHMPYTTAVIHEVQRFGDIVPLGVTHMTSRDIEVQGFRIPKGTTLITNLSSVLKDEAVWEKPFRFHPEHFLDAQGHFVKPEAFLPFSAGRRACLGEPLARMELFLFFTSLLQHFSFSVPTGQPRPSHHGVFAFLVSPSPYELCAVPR
A short description of data set [13]: Blood clearance in Sprague-Dawley rat at 2.5 to 3.5 mg/kg, iv. The class given is ADME, organism-based. The note with it: whole blood. Further details: dose 2.5-3.5 mg/kg, route intravenous. The method in brief:
as §2

The nature of data set [14]: Half life in Sprague-Dawley rat at 2.5 to 3.5 mg/kg, iv. In kind it is ADME, organism-based. The arrangement: dose 2.5-3.5 mg/kg, route intravenous. Conditions: in vivo. The procedure, abridged: as §2
The test system of data set [15] is Plasmodium falciparum. In words: Antimalarial activity against chloroquine-resistant Plasmodium falciparum K1 infected in human A+ erythrocytes assessed as [3H]hypoxanthine incorporation by semiautomated micro dilution assay. The class given is functional, organism-based.
Data set [16] in a line: Partition coefficient, log D in octanol/buffer at pH 7.4 by chromatographic method. In kind it is physicochemical.

Bounds are passed on as bounds.

Sequence of Cytochrome P450 3A4 (P08684 whole entry, the tested form may be a part): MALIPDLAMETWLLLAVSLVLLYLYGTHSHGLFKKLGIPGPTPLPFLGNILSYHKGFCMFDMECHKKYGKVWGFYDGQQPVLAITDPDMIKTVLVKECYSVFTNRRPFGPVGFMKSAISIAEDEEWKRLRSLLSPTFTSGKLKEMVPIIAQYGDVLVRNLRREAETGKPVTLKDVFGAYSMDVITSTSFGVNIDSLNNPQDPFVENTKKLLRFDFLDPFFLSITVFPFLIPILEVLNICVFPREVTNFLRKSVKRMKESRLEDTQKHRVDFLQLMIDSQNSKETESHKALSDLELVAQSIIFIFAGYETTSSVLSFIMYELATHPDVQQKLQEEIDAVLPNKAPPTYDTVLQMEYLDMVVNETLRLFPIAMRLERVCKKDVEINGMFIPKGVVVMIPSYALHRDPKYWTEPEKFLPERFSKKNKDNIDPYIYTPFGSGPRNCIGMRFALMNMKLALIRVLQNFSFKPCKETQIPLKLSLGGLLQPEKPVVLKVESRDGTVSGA

On to `Cc1ccc(S(=O)(=O)O)cc1.NC1CCN(C(=O)C[C@H]2CC[C@]3(CC2)OO[C@]2(O3)C3CC4CC(C3)CC2C4)CC1`, for which the Activity is more than 99.9% in the data set on Plasmodium berghei [1]; “Not Active” on Cytochrome P450 3A4; 60% with Plasmodium berghei [3]; “Non-toxic” in the data set with Rattus norvegicus [4]; “Non-toxic” in the data set with Rattus norvegicus [6]; “Non-toxic” in the data set on Rattus norvegicus [7]. The Activity with Plasmodium berghei [8] is more than 99.9%; on Cytochrome P450 2C9, “Not Active”; with Rattus norvegicus [9], “Non-toxic”; on Cytochrome P450 2D6, “Not Active”. In data set [2], this compound returned a bioavailability of 78%. This compound yielded a Vd in [5] of 19 L/kg. In addition, in the data set with Plasmodium falciparum [10], the IC50 stood at 0.39 ng/mL. In the data set with Plasmodium berghei [11], the Survival worked out at 27 days. Also, the figures for the clearance in data set [12] and in data set [13] were 157 mL/min/kg and 39.1 mL/min/kg, respectively. Besides, the half-life in data set [14] is 1.38 h.
As to `CC(C)(N)CNC(=O)C[C@H]1CC[C@]2(CC1)OO[C@]1(O2)C2CC3CC(C2)CC1C3.Cc1ccc(S(=O)(=O)O)cc1` [ARTEROLANE], the Activity with Plasmodium berghei [1] is recorded as more than 99.9%; on Cytochrome P450 3A4 it was “Not Active”; with Plasmodium berghei [3], 0%; with Rattus norvegicus [4] it was “Non-toxic”; with Rattus norvegicus [6], “Non-toxic”; in the data set with Rattus norvegicus [7], “Non-toxic”. Moreover, the Activity with Plasmodium berghei [8] is 99.9%; on Cytochrome P450 2C9 it was “Not Active”; in the data set with Rattus norvegicus [9], “Non-toxic”; at Cytochrome P450 2D6, “Not Active”. For the same compound, the bioavailability in [2] turned out to be 26%. The compound further registered a volume of distribution (Vd) in [5] of 16 L/kg. In addition, the 50% inhibitory concentration (IC50) with Plasmodium falciparum [15] is 1 ng/mL; in the data set with Plasmodium falciparum [10], 0.91 ng/mL. The compound further came in with a chromatographic logD in [16] of 2.9. Moreover, in the data set with Plasmodium berghei [11], the Survival came to 11.4 days. Moreover, the clearance worked out at 141 mL/min/kg in data set [12] and 62 mL/min/kg in data set [13]. Also, the half-life in data set [14] was found to be 1.27 h.
